According to ChEMBL document CHEMBL1136924 (J Med Chem, 2009):
Calls of active or inactive are those of the source.

Tests used:
[1] = biological target: 5-hydroxytryptamine receptor 4 (Cavia porcellus, UniProt O70528); assay: Displacement of [3H]GR-113808 from 5HT4 receptor in guinea pig striatum
[2] = biological target: T1, 5-hydroxytryptamine receptor 3A (Rattus norvegicus, UniProt P35563); assay: Displacement of [3H]LY278584 from 5HT3 receptor in rat cortical homogenate
T1 sequence (P35563 whole entry): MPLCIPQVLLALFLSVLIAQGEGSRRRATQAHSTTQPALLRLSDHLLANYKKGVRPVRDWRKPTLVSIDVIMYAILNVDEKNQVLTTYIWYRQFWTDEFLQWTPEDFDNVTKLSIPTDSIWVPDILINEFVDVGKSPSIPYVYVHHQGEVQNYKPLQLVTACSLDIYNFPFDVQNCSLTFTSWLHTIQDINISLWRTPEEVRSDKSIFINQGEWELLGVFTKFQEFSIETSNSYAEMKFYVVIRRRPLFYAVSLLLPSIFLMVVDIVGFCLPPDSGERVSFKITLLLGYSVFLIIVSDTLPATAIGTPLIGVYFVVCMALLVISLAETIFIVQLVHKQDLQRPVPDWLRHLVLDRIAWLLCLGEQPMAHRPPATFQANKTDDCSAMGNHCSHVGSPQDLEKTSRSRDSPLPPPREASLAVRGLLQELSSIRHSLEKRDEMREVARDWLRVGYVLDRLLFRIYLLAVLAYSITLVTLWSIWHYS

[3] = biological target: T2, 5-hydroxytryptamine receptor 1A (Rattus norvegicus, UniProt P19327); assay: Displacement of [3H]8-OHDPAT from 5HT1A receptor in rat hippocampus; format: tissue-based
T2 sequence (P19327 whole entry): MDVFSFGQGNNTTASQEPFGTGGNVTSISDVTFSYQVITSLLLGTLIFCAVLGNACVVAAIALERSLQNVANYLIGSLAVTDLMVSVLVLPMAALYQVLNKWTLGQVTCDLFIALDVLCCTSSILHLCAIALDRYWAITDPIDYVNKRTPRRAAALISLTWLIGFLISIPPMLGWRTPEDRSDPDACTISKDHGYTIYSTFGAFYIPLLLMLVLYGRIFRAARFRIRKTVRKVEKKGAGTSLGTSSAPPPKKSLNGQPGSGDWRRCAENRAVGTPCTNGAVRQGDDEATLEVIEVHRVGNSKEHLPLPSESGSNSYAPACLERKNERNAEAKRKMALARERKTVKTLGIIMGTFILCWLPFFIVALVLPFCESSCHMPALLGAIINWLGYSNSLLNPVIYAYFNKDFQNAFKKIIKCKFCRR

[4] = biological target: T1, 5-hydroxytryptamine receptor 3A; assay: Displacement of [3H]zacopride from 5HT3 receptor in rat cortex
[5] = biological target: 5-hydroxytryptamine receptor 2A (Rattus norvegicus, UniProt P14842); assay: Displacement of [3H]ketanserin from 5HT2A receptor in rat cortex
[6] = biological target: T3, 5-hydroxytryptamine receptor 3A (Cavia porcellus) (UniProt O70212); assay: Intrinsic activity at 5HT3 receptor in spontaneously beating guinea pig right atrium assessed as positive chronotropic potency relative to serotonin; conditions: Cardiac atrium
T3 sequence (whole entry): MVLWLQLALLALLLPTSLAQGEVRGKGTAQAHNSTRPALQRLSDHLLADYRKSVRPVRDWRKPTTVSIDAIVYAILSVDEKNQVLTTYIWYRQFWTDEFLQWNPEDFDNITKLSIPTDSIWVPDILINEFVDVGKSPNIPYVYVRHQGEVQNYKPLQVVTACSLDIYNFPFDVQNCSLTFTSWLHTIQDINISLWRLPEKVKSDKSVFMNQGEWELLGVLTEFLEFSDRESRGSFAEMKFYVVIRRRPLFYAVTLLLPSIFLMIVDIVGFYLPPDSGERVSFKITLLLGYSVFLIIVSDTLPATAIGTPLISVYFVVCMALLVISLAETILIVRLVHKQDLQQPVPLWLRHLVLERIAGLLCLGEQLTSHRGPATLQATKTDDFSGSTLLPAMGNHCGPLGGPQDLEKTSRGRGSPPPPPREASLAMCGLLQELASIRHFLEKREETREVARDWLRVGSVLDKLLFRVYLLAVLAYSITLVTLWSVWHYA
Summary of the method: (§1)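 Guinea pig left and right atria were hung in a 15 mL bath of PSS (pH 7.4, 95% O2-5% CO2, 35 °C) with ketanserin 1 µM. The right atrium beat spontaneously; the left was paced at 1 Hz. Cumulative doses (0.1-100 µM; DMSO ≤0.3%) were added after 45-60 min stabilization. Rate or isometric force was recorded. EC50 came from Probit analysis, n≥4. Intrinsic activity was taken relative to 5-HT.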

[7] = biological target: T3, 5-hydroxytryptamine receptor 3A (Cavia porcellus); assay: Agonist activity at 5HT3 receptor in spontaneously beating guinea pig right atrium assessed as positive chronotropic potency; format: functional, tissue-based; conditions: Cardiac atrium
Summary of the method: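 Isolated guinea pig atria in PSS (Tyrode) with ketanserin 1 µM, 95% O2-5% CO2, pH 7.4, 35 °C. Right atrium beating spontaneously (rate); left atrium paced 1 Hz, 0.6-0.8 ms pulses near 50% threshold (force). Isometric recording after 45-60 min stabilization.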

Rattus norvegicus = assay: Antagonist activity at 5HT3 receptor in iv dosed urethane-anesthetized Sprague-Dawley rat assessed as inhibition of 1-phenylbiguanide-induced bradycardia administered 5 mins before 1-phenylbiguanide challenge measured after 5 to 30 mins post-treatment by von Bezold-Jarisch reflex test; format: functional; conditions: for ED50: read-out: ID50 (the source's name)
[8] = biological target: T3, 5-hydroxytryptamine receptor 3A (Cavia porcellus); assay: Agonist activity at 5HT3 receptor in voltage-stimulated guinea pig left atrium assessed as positive inotropic potency at 100 uM; format: functional, tissue-based; conditions: Cardiac atrium; summary of the method: as §1
[9] = biological target: T3, 5-hydroxytryptamine receptor 3A (Cavia porcellus); assay: Agonist activity at 5HT3 receptor in guinea pig thoracic aorta assessed as positive contractility potency at 100 uM; format: functional, tissue-based
Summary of the method: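 Guinea pig aortic helicoidal strips in PSS at 35 °C, aerated, under 1 g resting force, washed every 20 min for 1 h. Compounds added cumulatively 0.1-100 µM (DMSO vehicle); isometric contraction recorded.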

[10] = biological target: T3, 5-hydroxytryptamine receptor 3A (Cavia porcellus); assay: Agonist activity at 5HT3 receptor in spontaneously beating guinea pig right atrium assessed as positive chronotropic potency at 100 uM; format: functional, tissue-based; conditions: Cardiac atrium; summary of the method: as §1
[11] = biological target: T4, 5-hydroxytryptamine receptor 3A (Cavia porcellus, UniProt O70212); assay: Antagonist activity at 5HT3 receptor in spontaneously beating guinea pig right atrium assessed as inhibition of serotonin-induced maximum response by noncompetitive binding assay; format: tissue-based, Cardiac atrium
T4 sequence (O70212 whole entry): T3 sequence (whole entry)
Summary of the method: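 Spontaneously beating guinea pig right atrium; 5-HT concentration-response curves (0.001-1.0 µM) before and after 30 min antagonist exposure at three concentrations. IC50 is inhibition of 50% of maximal 5-HT response, Probit analysis, n = 4-6.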

D(1A) dopamine receptor = D(1A) dopamine receptor (Rattus norvegicus, UniProt P18901); assay: Displacement of [3H]SCH-23390 from dopamine D1 receptor in rat striatum
[12] = biological target: Muscarinic acetylcholine receptor; assay: Displacement of [3H]QNB from muscarinic receptor in rat cortex
D(2) dopamine receptor = D(2) dopamine receptor (Rattus norvegicus, UniProt P61169); assay: Displacement of [3H]spiperone from dopamine D2 receptor in rat striatum
Chain of D(2) dopamine receptor (P61169 whole entry): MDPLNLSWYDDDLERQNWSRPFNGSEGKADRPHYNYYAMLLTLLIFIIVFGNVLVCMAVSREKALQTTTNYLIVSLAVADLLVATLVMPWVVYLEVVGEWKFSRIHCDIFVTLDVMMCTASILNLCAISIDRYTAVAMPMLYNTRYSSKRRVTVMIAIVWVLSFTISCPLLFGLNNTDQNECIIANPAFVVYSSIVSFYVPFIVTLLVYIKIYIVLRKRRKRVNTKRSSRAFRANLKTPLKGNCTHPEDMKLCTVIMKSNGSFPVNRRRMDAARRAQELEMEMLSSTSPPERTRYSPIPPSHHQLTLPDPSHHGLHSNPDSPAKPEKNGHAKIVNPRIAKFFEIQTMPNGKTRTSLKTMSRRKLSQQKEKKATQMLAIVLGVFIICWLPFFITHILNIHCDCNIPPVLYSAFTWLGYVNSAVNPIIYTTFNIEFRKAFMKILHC

Chain of 5-hydroxytryptamine receptor 4 (O70528 whole entry): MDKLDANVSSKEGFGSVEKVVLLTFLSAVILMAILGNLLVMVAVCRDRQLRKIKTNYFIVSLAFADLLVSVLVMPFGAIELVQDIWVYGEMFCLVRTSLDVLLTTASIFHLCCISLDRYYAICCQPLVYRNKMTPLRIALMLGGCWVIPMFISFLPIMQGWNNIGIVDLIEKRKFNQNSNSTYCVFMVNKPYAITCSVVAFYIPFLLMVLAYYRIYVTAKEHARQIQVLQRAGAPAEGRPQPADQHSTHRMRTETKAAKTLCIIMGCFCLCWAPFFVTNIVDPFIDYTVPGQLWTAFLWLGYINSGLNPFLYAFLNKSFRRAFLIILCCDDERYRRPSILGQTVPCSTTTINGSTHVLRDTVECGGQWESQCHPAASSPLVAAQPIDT
Chain of 5-hydroxytryptamine receptor 2A (P14842 whole entry): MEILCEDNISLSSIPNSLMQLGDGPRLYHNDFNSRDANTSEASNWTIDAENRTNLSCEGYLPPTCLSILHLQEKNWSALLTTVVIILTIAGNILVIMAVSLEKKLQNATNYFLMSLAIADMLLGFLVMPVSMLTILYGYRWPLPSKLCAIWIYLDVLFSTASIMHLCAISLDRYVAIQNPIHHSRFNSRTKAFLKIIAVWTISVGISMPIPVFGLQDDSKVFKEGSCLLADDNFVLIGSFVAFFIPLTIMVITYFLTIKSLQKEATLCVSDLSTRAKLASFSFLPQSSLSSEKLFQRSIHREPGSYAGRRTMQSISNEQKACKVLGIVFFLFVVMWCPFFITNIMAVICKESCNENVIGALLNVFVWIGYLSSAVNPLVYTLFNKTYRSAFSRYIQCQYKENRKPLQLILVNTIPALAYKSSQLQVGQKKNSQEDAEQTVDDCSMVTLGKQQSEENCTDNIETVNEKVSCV
Chain of D(1A) dopamine receptor (P18901 whole entry): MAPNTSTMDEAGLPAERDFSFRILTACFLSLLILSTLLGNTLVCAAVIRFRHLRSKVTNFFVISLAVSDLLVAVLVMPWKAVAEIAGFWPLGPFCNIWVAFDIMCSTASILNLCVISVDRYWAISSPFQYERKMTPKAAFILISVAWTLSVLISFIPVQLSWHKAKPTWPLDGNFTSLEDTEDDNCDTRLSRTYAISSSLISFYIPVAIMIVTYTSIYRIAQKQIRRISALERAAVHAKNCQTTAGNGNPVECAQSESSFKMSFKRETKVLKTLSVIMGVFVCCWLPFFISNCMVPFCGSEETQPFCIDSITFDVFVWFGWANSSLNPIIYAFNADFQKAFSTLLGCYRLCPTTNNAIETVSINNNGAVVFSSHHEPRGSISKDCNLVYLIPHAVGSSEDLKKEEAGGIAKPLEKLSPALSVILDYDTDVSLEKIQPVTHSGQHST

Compound: c1ccc2nc(N3CCNCC3)ccc2c1 [QUIPAZINE]
- Ki [1]: > 10000 nM
- Ki [2]: 0.96 nM

Compound: Cc1cccc2nc(N3CCN(C)CC3)c3cccn3c12
- Ki [3]: > 10000 nM
- Ki [4]: 0.8 nM

Compound: CN1CCN(c2nc3cc(O)ccc3n3cccc23)CC1
- Ki [4]: 0.7 nM

Compound: CN1CCN(c2nc3cc(F)ccc3n3cccc23)CC1
- Ki [5]: 124 nM
- Intrinsic activity [6]: 0.6
- Ki [3]: 138 nM
- pD2 [7]: 6.79
- ID50 (Rattus norvegicus): Dose-dependent effect
- ED50 (Rattus norvegicus): 0.6 mg/kg
- Ki [1]: > 10000 nM
- Ki [2]: 0.8 nM
- pD2 [8]: inactive
- pD2 [9]: inactive

Compound: O=c1[nH]nc(CN2CCN(c3nc4cc(F)ccc4n4cccc34)CC2)[nH]1
- Ki [2]: 17 nM

Compound: Fc1ccc2c(c1)nc(N1CCN(Cc3nnc[nH]3)CC1)c1cccn12
- pD2 [10]: inactive
- IC50 [11]: 8510 nM
- Ki [2]: 3.4 nM
- pD2 [8]: inactive
- pD2 [9]: inactive

Compound: NC(CO)C(=O)N1CCN(c2nc3cc(F)ccc3n3cccc23)CC1 (single isomer, unassigned)
- Ki [2]: 237 nM

Compound: Fc1ccc2c(c1)nc(N1CCN(Cc3nnn[nH]3)CC1)c1cccn12
- Ki [2]: 65 nM

Compound: Cc1cccc2nc(N3CCN(C(CO)c4ccccc4)CC3)c3cccn3c12 (centres undefined)
- Ki [2]: 79 nM

Compound: O=C(O)CN1CCN(c2ccc3ccccc3n2)CC1
- Ki [5]: > 10000 nM
- Ki (D(1A) dopamine receptor): > 10000 nM
- Ki [3]: > 10000 nM
- Ki [12]: > 10000 nM
- Ki [1]: 5750 nM
- Ki [2]: 11.2 nM
- Ki (D(2) dopamine receptor): 919 nM

Compound: Fc1ccc2c(c1)nc(N1CCN(Cc3ccccc3)CC1)c1cccn12
- Ki [4]: 13 nM

Compound: CS(=O)(=O)NC(=O)CN1CCN(c2nc3cc(F)ccc3n3cccc23)CC1
- Ki [2]: 246 nM

Compound: O=c1[nH]nc(CN2CCN(c3nc4cc(F)ccc4n4cccc34)CC2)o1
- Ki [2]: 127 nM

Compound: O=C(CN1CCN(c2nc3cc(F)ccc3n3cccc23)CC1)NO
- ED50 (Rattus norvegicus): 0.05 mg/kg
- Ki [2]: 2.2 nM

Compound: O=C(O)CN1CCN(c2nc3cc(O)ccc3n3cccc23)CC1
- Ki [2]: 2.1 nM

Compound: Cc1cccc2nc(N3CCN(C(C(=O)O)c4ccccc4)CC3)c3cccn3c12 (centres undefined)
- Ki [2]: 44 nM

Compound: Cc1cccc2nc(N3CCN(CC(=O)NO)CC3)c3cccn3c12
- Ki [2]: 3 nM
